Experimental data as given in ChEMBL document CHEMBL1122338, “Mutagenicity and chemistry of N-nitroso-N-(p-substituted-benzyl)methylamines” (1983).
Several values for one entry are separate records, joined by “and”; a condition that tells them apart may be missing. Equal values may be shown once.

How the values were obtained:
S9 [1] = experiment: (§1) Activity expressed as no. of revertants per plate in strain TA1535 with and without hamster S9 cells (3 mg/plate) at the dose of 10 ug; type: functional, Cricetulus griseus
S9 [2] = experiment: Activity expressed as no. of revertants per plate in strain TA1535 with and without hamster S9 cells (3 mg/plate) at the dose of 25 ug; type: functional, Cricetulus griseus
S9 [3] = experiment: (§2) Activity expressed as no. of revertants per plate in strain TA1535 with hamster S9 cells (3 mg/plate); type: functional, Cricetulus griseus
S9 [4] = experiment: (§3) Activity expressed as no. of revertants per plate in strain TA1535 with and without hamster S9 cells (3 mg/plate) at the dose of 5 ug; type: functional, Cricetulus griseus
S9 [5] = experiment: (§4) Activity expressed as no. of revertants per plate in strain TA1535 with and without hamster S9 cells (3 mg/plate) at the dose of 1 ug; type: functional, Cricetulus griseus
S9 [6] = experiment: (§5) Activity expressed as no. of revertants per plate in strain TA1535 with and without hamster S9 cells (3 mg/plate) at the dose of 2.5 ug; type: functional, Cricetulus griseus
Salmonella typhimurium = experiment: Activity expressed as no. of revertants per plate in Salmonella Typhimurium TA1535 with and without hamster S9 cells (3 mg/plate) at the dose of 50 ug; type: functional, Salmonella enterica subsp. enterica serovar Typhimurium
S9 [7] = experiment: (§6) Activity expressed as no. of revertants per plate in strain TA1535 with and without hamster S9 cells (3 mg/plate) at the dose of 500 ug; type: functional, Cricetulus griseus
S9 [8] = experiment: Activity expressed as no. of revertants per plate in strain TA1535 with and without hamster S9 cells (3 mg/plate) at the dose of 100 ug; type: functional, Cricetulus griseus
S9 [9] = experiment: (§7) Activity expressed as no. of revertants per plate in strain TA1535 with and without hamster S9 cells (3 mg/plate) at the dose of 250 ug; type: functional, Cricetulus griseus
S9 [10] = experiment: Activity expressed as no. of revertants per plate in strain TA1535 with and without hamster S9 cells (3 mg/plate) at the dose of 1000 ug; type: functional, Cricetulus griseus
S9 [11] = experiment: Activity expressed as no. of revertants per plate in strain TA1535 without hamster S9 cells (3 mg/plate) at the dose of 250 ug; type: functional, Cricetulus griseus
Summary of the method: (§8)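 Ames plate incorporation test in Salmonella TA1535 (base-pair substitution detector), with or without Aroclor 1254-induced hamster S9 mix (3 mg/plate). Doses span a 10-point range of 1–1000 μg/plate. At least two independent dose-response studies, each on duplicate plates; mean revertants per plate reported. Counts are significant when above twice the historical or twice the current control mean, whichever is greater.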

S9 [12] = experiment: Activity expressed as no. of revertants per plate in strain TA1535 without hamster S9 cells (3 mg/plate) at the dose of 50 ug; type: functional, Cricetulus griseus; summary of the method: as §8
S9 [13] = experiment: as §7; type: functional, Cricetulus griseus; summary of the method: as §8; remark: listed apart in the source
S9 [14] = experiment: as §6; type: functional, Cricetulus griseus; summary of the method: as §8; remark: listed apart in the source
S9 [15] = experiment: as §5; type: functional, Cricetulus griseus; summary of the method: as §8; remark: listed apart in the source
S9 [16] = experiment: as §6; type: functional, Salmonella enterica subsp. enterica serovar Typhimurium; summary of the method: as §8
S9 [17] = experiment: as §4; type: functional, Cricetulus griseus; summary of the method: as §8; remark: listed apart in the source
S9 [18] = experiment: as §1; type: functional, Cricetulus griseus; summary of the method: as §8; remark: listed apart in the source
S9 [19] = experiment: as §2; type: functional, Cricetulus griseus; summary of the method: as §8; remark: listed apart in the source
S9 [20] = experiment: as §3; type: functional, Cricetulus griseus; summary of the method: as §8; remark: listed apart in the source

Structure (SMILES) | Activity (S9 [1]) | Activity (S9 [2]) | Activity (S9 [3]) | Activity (S9 [4]) | Activity (S9 [5]) | Activity (S9 [6]) | Activity (S9 [8]) | Activity (S9 [9]) | other results
CN(Cc1ccc(C#N)cc1)N=O | 23 and 32 | 29 and 45 | 21 and 13 | 29 | 25 and 14 | 26 and 19 | – | – | –
CN(Cc1ccc([N+](=O)[O-])cc1)N=O | 10 and 12 | 13 and 27 | 13 and 9 | 14 and 11 | 17 and 11 | 18 and 15 | – | – | –
CN(Cc1ccc(C(=O)O)cc1)N=O | – | 6 and 4 | 11 and 6 | 13 and 6 | 12 and 8 | 12 and 6 | 13 and 10 | 15 and 7 | Activity (Salmonella typhimurium): 8 and 5 and 10 and 7; Activity (S9 [7]): 10 and 8; Activity (S9 [10]): 14 and 9
CN(Cc1ccccc1)N=O | 12 | 18 and 24 | 14 and 20 | 15 and 24 | 14 and 21 | 18 and 24 | 17 and 44 | 23 and 58 | –
COc1ccc(CN(C)N=O)cc1 | 24 and 14 | 18 and 17 | 11 and 8 | 15 and 10 | 10 and 13 | 21 and 19 | 15 and 44 | 56 | Activity (Salmonella typhimurium): 11 and 26; Activity (S9 [11]): 20; Activity (S9 [12]): 19
CN(Cc1ccc(F)cc1)N=O | 13 and 8 | 13 and 17 | 14 and 6 | 12 and 10 | 15 and 8 | 16 and 7 | – | 39 | Activity (S9 [7]): 21 and 50; Activity (S9 [13]): 17; Activity (S9 [10]): 16
CN(Cc1ccc(Cl)cc1)N=O | – | – | 13 | – | – | – | – | – | Activity (S9 [14]): 10; Activity (S9 [15]): 18 and 15; Activity (S9 [16]): 913; Activity (S9 [17]): 13 and 9; Activity (S9 [18]): 12 and 32; Activity (S9 [19]): 19; Activity (S9 [20]): 20 and 17
